The source of these data is ChEMBL document CHEMBL1124186, “Synthesis and evaluation of tylosin-related macrolides modified at the aldehyde function: a new series of orally effective antibiotics” (1988).

In brackets after ≈: the same amount, converted by molar mass.

Test [1] has as its system Streptococcus pyogenes. Kind of test: Activity against Streptococcus pyogenes C203 when administered orally. It counts as functional. The note with it: po. A digest of the protocol:
(§1)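 Mouse protection test: infected mice were dosed twice, at 1 and 5 h postinfection, either subcutaneously or orally. […] The result is expressed as ED50 in mg/kg × 2.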

The subject of test [2] is Streptococcus pyogenes. Kind of test: Activity against Streptococcus pyogenes C203 when administered sc. The class given is functional. A digest of the protocol:
as §1

The subject of test [3] is Streptococcus pyogenes. Kind of test: Antimicrobial activity against Streptococcus pyogenes C203. It counts as functional.
Test [4] relates to Haemophilus influenzae. In words: In vitro antimicrobial activity against aerobic bacteria Haemophilus influenzae 76. It counts as functional.
The test system of test [5] is Haemophilus influenzae. In words: In vitro antimicrobial activity against aerobic bacteria Haemophilus influenzae MX366,. The class given is functional.
Test [6] concerns Haemophilus influenzae. In words: In vitro antimicrobial activity against Haemophilus influenzae. It counts as functional.
Test [7] relates to Mus musculus. Kind of test: Peripheral plasma levels in mice after oral administration of 100 mg/kg dose for 4 hr. The class given is functional, organism-based. Set-up: dose 100 mg/kg. A digest of the protocol:
(§2)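 Mice were given the compound orally and sampled for peripheral plasma at each time point. Plasma was assayed microbiologically against Micrococcus luteus seeded in Antibiotic Medium 1. Inhibition zone sizes were read, and concentrations were calculated from each compound's own standard curve. Each value is the mean of five mice per time point.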

Test [8] relates to Mus musculus. In words: Peripheral plasma levels in mice after oral administration of 100 mg/kg dose for 0.25 hr. Set-up: dose 100 mg/kg. The class given is functional, organism-based. A digest of the protocol:
as §2

Test [9] relates to Mus musculus. In words: Peripheral plasma levels in mice after oral administration of 100 mg/kg dose for 0.5 hr. Set-up: dose 100 mg/kg. It counts as functional, organism-based. An outline of the steps:
as §2

Test [10] concerns Mus musculus. In words: Peripheral plasma levels in mice after oral administration of 100 mg/kg dose for 1 hr. Set-up: dose 100 mg/kg. It counts as functional, organism-based. A digest of the protocol:
as §2

Test [11] relates to Mus musculus. In words: Peripheral plasma levels in mice after oral administration of 100 mg/kg dose for 2 hr. It counts as functional, organism-based. Set-up: dose 100 mg/kg. An outline of the steps:
as §2

The test system of test [12] is Mus musculus. In words: Peripheral plasma levels in mice after oral administration of 50 mg/kg dose for 1 hr. It counts as functional, organism-based. Also noted: dose 50 mg/kg. An outline of the steps:
as §2

In test [13] the test system is Streptococcus. In words: In vitro antimicrobial activity against aerobic bacteria Streptococcus B 14. The class given is functional.
In test [14] the test system is Streptococcus. Kind of test: In vitro antimicrobial activity against aerobic bacteria Streptococcus B 8. It counts as functional.
The subject of test [15] is Streptococcus. In words: In vitro antimicrobial activity against aerobic bacteria Streptococcus C 24. The class given is functional.
For test [16], the system named is Streptococcus. Kind of test: In vitro antimicrobial activity against aerobic bacteria Streptococcus D 8043. It counts as functional.
The subject of test [17] is Streptococcus. Kind of test: In vitro antimicrobial activity against aerobic bacteria Streptococcus D 9960. The class given is functional.
The test system of test [18] is Streptococcus. In words: In vitro antimicrobial activity against aerobic bacteria Streptococcus G Kruder. It counts as functional. As to conditions: Streptococcus; read-out: MIC.
Test [19] concerns Staphylococcus epidermidis. In words: In vitro antimicrobial activity against aerobic bacteria Streptococcus epi 270. The class given is functional.
Test [20] deals with Staphylococcus aureus. Kind of test: In vitro antimicrobial activity against Staphylococcus aureus X1. The class given is functional.
In test [21] the test system is Staphylococcus aureus. Kind of test: In vitro antimicrobial activity against aerobic bacteria Staphylococcus aureus 513E. It counts as functional.
Test [22] deals with Staphylococcus aureus. In words: In vitro antimicrobial activity against aerobic bacteria Staphylococcus aureus V140,. It counts as functional.
Test [23] relates to Staphylococcus aureus. Kind of test: In vitro antimicrobial activity against aerobic bacteria Staphylococcus aureus V41. It counts as functional.
In test [24] the test system is Staphylococcus aureus. Kind of test: In vitro antimicrobial activity against aerobic bacteria Staphylococcus aureus X400. It counts as functional.
Test [25] relates to Streptococcus pneumoniae. Kind of test: In vitro antimicrobial activity against aerobic bacteria Streptococcus pneumoniae B1-438. It counts as functional, streptococcus pneum.
In test [26] the test system is Streptococcus pyogenes. In words: In vivo effective dose against experimental infections in rodent caused by Streptococcus pyogenes C203 when administered sc. It counts as functional.
The next test relates to Streptococcus sanguinis. In words: In vitro antimicrobial activity against aerobic bacteria Streptococcus sanguis MX132. It counts as functional.
Test [27] has as its system Streptococcus pneumoniae. Kind of test: In vitro antimicrobial activity against Streptococcus pneumoniae. It counts as functional.
In test [28] the test system is Staphylococcus epidermidis. In words: In vitro antimicrobial activity against Staphylococcus epidermidis EPI1. It counts as functional.
The subject of test [29] is Staphylococcus epidermidis. In words: In vitro antimicrobial activity against aerobic bacteria Streptococcus epi 222. It counts as functional.
The test system of a further test is Enterococcus faecium. Kind of test: In vitro antimicrobial activity against Streptococcus faecium X66. It counts as functional, streptococcus fae-cium.
For test [30], the system named is Streptococcus pyogenes. Kind of test: In vitro antimicrobial activity against Streptococcus pyogenes C203. It counts as functional.
The test system of a further test is Streptococcus viridans. Kind of test: In vitro antimicrobial activity against aerobic bacteria Streptococcus viridans 9943. The class given is functional.
For test [31], the system named is Streptococcus. Kind of test: In vitro antimicrobial activity against aerobic bacteria Streptococcus B 5. The class given is functional.
The subject of test [32] is Staphylococcus aureus. Kind of test: In vitro antimicrobial activity against aerobic bacteria Staphylococcus aureus V135. It counts as functional.
The subject of test [33] is Streptococcus. Kind of test: In vitro antimicrobial activity against aerobic bacteria Streptococcus D 2041. The class given is functional.
The subject of test [34] is Streptococcus pyogenes. In words: In vivo effective dose against experimental infections in rodent caused by Streptococcus pyogenes C203 when administered orally. The class given is functional. As to conditions: po.

In the case of `CC[C@H]1OC(=O)C[C@@H](O)[C@H](C)[C@@H](O[C@@H]2O[C@H](C)[C@@H](O[C@H]3C[C@@](C)(O)[C@@H](O)[C@H](C)O3)[C@H](N(C)C)[C@H]2OC(C)=O)[C@@H](CCOc2ccccc2)C[C@@H](C)C(=O)/C=C/C(C)=C/[C@@H]1CO[C@@H]1O[C@H](C)[C@@H](O)[C@@H](OC)[C@H]1OC`, the values for the ED50 in the test with Streptococcus pyogenes [1] and in the test with Streptococcus pyogenes [2] were 76.5 mg/kg and > 10 mg/kg, respectively. Further, in the test with Streptococcus pyogenes [3], the MIC stood at 4 µg/mL (≈ 3.86 µM).
With `CC[C@H]1OC(=O)C[C@@H](O)[C@H](C)[C@@H](O[C@@H]2O[C@H](C)[C@@H](O)[C@H](N(C)C)[C@H]2O)[C@@H](CCN2C(=O)c3ccccc3C2=O)C[C@@H](C)C(=O)/C=C/C(C)=C/[C@@H]1CO[C@@H]1O[C@H](C)[C@@H](O)[C@@H](OC)[C@H]1OC`, the MIC worked out at 32 µg/mL (≈ 35.4 µM) against Haemophilus influenzae [4]; 32 µg/mL (≈ 35.4 µM) in the test with Haemophilus influenzae [5]; 32 µg/mL (≈ 35.4 µM) with Haemophilus influenzae [6]; 8 µg/mL (≈ 8.86 µM) against Streptococcus [13]; 8 µg/mL (≈ 8.86 µM) in the test on Streptococcus [14]; 0.5 µg/mL (≈ 0.554 µM) against Streptococcus [15]. For the same compound, the MIC in the test on Streptococcus [16] is 4 µg/mL (≈ 4.43 µM); against Streptococcus [17], 4 µg/mL (≈ 4.43 µM); with Streptococcus [18], 32 µg/mL (≈ 35.4 µM); in test [19], > 128 µg/mL; with Staphylococcus aureus [20], 0.12 µg/mL (≈ 0.133 µM); against Staphylococcus aureus [21], 0.25 µg/mL (≈ 0.277 µM). The MIC against Staphylococcus aureus [22] is 0.5 µg/mL (≈ 0.554 µM); with Staphylococcus aureus [23], 0.25 µg/mL (≈ 0.277 µM); in the test on Staphylococcus aureus [24], 0.5 µg/mL (≈ 0.554 µM); against Streptococcus pneumoniae [25], > 128 µg/mL; with Streptococcus sanguinis it was 2 µg/mL (≈ 2.21 µM); with Streptococcus pneumoniae [27], 2 µg/mL (≈ 2.21 µM). In addition, the MIC is 0.12 µg/mL (≈ 0.133 µM) in test [28]; 0.1 µg/mL (≈ 0.111 µM) in [29]; 8 µg/mL (≈ 8.86 µM) in the test with Enterococcus faecium; 0.25 µg/mL (≈ 0.277 µM) with Streptococcus pyogenes [30]; > 128 µg/mL against Streptococcus viridans; 8 µg/mL (≈ 8.86 µM) against Streptococcus [31]. Moreover, the MIC in the test with Staphylococcus aureus [32] was found to be 0.5 µg/mL (≈ 0.554 µM); against Streptococcus [33] it was 8 µg/mL (≈ 8.86 µM). The Concentration is 0.3 µg/mL in the test with Mus musculus [7]; < 0.1 µg/mL in the test on Mus musculus [8]; < 0.1 µg/mL with Mus musculus [9]; 2.1 µg/mL in the test with Mus musculus [10]; 0.9 µg/mL in the test on Mus musculus [11]; 0.8 µg/mL with Mus musculus [12]. Also, the figures for the ED50 in the test with Streptococcus pyogenes [26] and in the test with Streptococcus pyogenes [34] were 2.7 mg/kg and 15 mg/kg, respectively.
`CC[C@H]1OC(=O)C[C@@H](O)[C@H](C)[C@@H](O[C@@H]2O[C@H](C)[C@@H](OC(C)=O)[C@H](N(C)C)[C@H]2OC(C)=O)[C@@H](CCOc2ccccc2)C[C@@H](C)C(=O)/C=C/C(C)=C/[C@@H]1CO[C@@H]1O[C@H](C)[C@@H](O)[C@@H](OC)[C@H]1OC`: the 50% effective dose (ED50) was 16 mg/kg in the test with Streptococcus pyogenes [1] and 2.9 mg/kg in the test with Streptococcus pyogenes [2]. For the same compound, the MIC with Streptococcus pyogenes [3] worked out at 0.5 µg/mL (≈ 0.535 µM).

A word on the ED50: it is the dose that gives a 50% effect, or the effect in half of the subjects. Higher therefore signals a need for a large dose.
